Tested on: HEK-293T
Test: Multiplex assay against HEK293T;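 for Population Tubulin-Different-Phenotype (%): share of the cells with healthy nuclei that show this phenotype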
Assay type: toxicity, cell-based
Conditions: human
Method in brief: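 Live cells carried four stains from seeding: Hoechst33342, BioTracker Green Microtubule Cytoskeleton Dye, MitoTracker Red and Annexin V Alexa Fluor 680. They were imaged on a CQ1 microscope at 37°C and 5% CO2 after compound addition. Using CellPathfinder machine-learning gating, cells were split into Hoechst high-intensity objects or normal cells, normal cells into healthy, pyknosed or fragmented nuclei, and pyknosed cells into mitotic or apoptotic; tubulin, mitochondrial-mass and membrane-permeability phenotypes are per cents of healthy-nucleus cells.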

[1] = 12 h, 1 µM, compound concentration 1 uM, replicate 1
[2] = 12 h, 1 µM, compound concentration 1 uM, replicate 2
[3] = 12 h, 10 µM, compound concentration 10 uM, replicate 1
[4] = 12 h, 10 µM, compound concentration 10 uM, replicate 2
[5] = 24 h, 1 µM, compound concentration 1 uM, replicate 1
[6] = 24 h, 1 µM, compound concentration 1 uM, replicate 2
[7] = 24 h, 10 µM, compound concentration 10 uM, replicate 1
[8] = 24 h, 10 µM, compound concentration 10 uM, replicate 2
[9] = 48 h, 1 µM, compound concentration 1 uM, replicate 1
[10] = 48 h, 1 µM, compound concentration 1 uM, replicate 2
[11] = 48 h, 10 µM, compound concentration 10 uM, replicate 1
[12] = 48 h, 10 µM, compound concentration 10 uM, replicate 2

C[C@]12CC[C@@H]3c4ccc(O)cc4CC[C@H]3[C@@H]1CC[C@@H]2O [ESTRADIOL]
Population Apoptotic (%) [1]: 40% | Population Fragmented Nuclei (%) [1]: 10% | Population Healthy Nuclei (%) [1]: 45% | Population Hoechst High Intensity Objects (%) [1]: 14% | Population Membrane Permeable-Phenotype (%) [1]: 1% | Population Mitochondria Different-Phenotype (%) [1]: 72% | Population Mitotic Cells (%) [1]: 59% | Population Normal (%) [1]: 85% | Population Pyknosed Nuclei (%) [1]: 44% | Population Tubulin-Different-Phenotype (%) [1]: 41% | Population Apoptotic (%) [2]: 4% | Population Fragmented Nuclei (%) [2]: 7% | Population Healthy Nuclei (%) [2]: 42% | Population Hoechst High Intensity Objects (%) [2]: 3% | Population Membrane Permeable-Phenotype (%) [2]: 3% | Population Mitochondria Different-Phenotype (%) [2]: 10% | Population Mitotic Cells (%) [2]: 95% | Population Normal (%) [2]: 96% | Population Pyknosed Nuclei (%) [2]: 50% | Population Tubulin-Different-Phenotype (%) [2]: 11% | Population Apoptotic (%) [3]: 42% | Population Fragmented Nuclei (%) [3]: 11% | Population Hoechst High Intensity Objects (%) [3]: 15% | Population Membrane Permeable-Phenotype (%) [3]: 0% | Population Mitochondria Different-Phenotype (%) [3]: 76% | Population Mitotic Cells (%) [3]: 57% | Population Normal (%) [3]: 84% | Population Pyknosed Nuclei (%) [3]: 52% | Population Tubulin-Different-Phenotype (%) [3]: 29% | Population Apoptotic (%) [4]: 10% | Population Fragmented Nuclei (%) [4]: 5% | Population Healthy Nuclei (%) [4]: 36% | Population Hoechst High Intensity Objects (%) [4]: 5% | Population Membrane Permeable-Phenotype (%) [4]: 1% | Population Mitochondria Different-Phenotype (%) [4]: 11% | Population Mitotic Cells (%) [4]: 89% | Population Normal (%) [4]: 94% | Population Pyknosed Nuclei (%) [4]: 58% | Population Tubulin-Different-Phenotype (%) [4]: 9% | Population Apoptotic (%) [5]: 37% | Population Fragmented Nuclei (%) [5]: 12% | Population Healthy Nuclei (%) [5]: 52% | Population Hoechst High Intensity Objects (%) [5]: 16% | Population Membrane Permeable-Phenotype (%) [5]: 1% | Population Mitochondria Different-Phenotype (%) [5]: 45% | Population Mitotic Cells (%) [5]: 62% | Population Normal (%) [5]: 83% | Population Pyknosed Nuclei (%) [5]: 34% | Population Tubulin-Different-Phenotype (%) [5]: 34% | Population Apoptotic (%) [6]: 6% | Population Fragmented Nuclei (%) [6]: 3% | Population Healthy Nuclei (%) [6]: 64% | Population Hoechst High Intensity Objects (%) [6]: 3% | Population Membrane Permeable-Phenotype (%) [6]: 10% | Population Mitochondria Different-Phenotype (%) [6]: 6% | Population Mitotic Cells (%) [6]: 93% | Population Normal (%) [6]: 96% | Population Pyknosed Nuclei (%) [6]: 31% | Population Tubulin-Different-Phenotype (%) [6]: 21% | Population Apoptotic (%) [7]: 39% | Population Fragmented Nuclei (%) [7]: 11% | Population Healthy Nuclei (%) [7]: 46% | Population Hoechst High Intensity Objects (%) [7]: 16% | Population Membrane Permeable-Phenotype (%) [7]: 1% | Population Mitochondria Different-Phenotype (%) [7]: 53% | Population Mitotic Cells (%) [7]: 60% | Population Normal (%) [7]: 83% | Population Pyknosed Nuclei (%) [7]: 41% | Population Tubulin-Different-Phenotype (%) [7]: 39% | Population Apoptotic (%) [8]: 7% | Population Fragmented Nuclei (%) [8]: 5% | Population Healthy Nuclei (%) [8]: 47% | Population Hoechst High Intensity Objects (%) [8]: 5% | Population Membrane Permeable-Phenotype (%) [8]: 8% | Population Mitochondria Different-Phenotype (%) [8]: 12% | Population Mitotic Cells (%) [8]: 92% | Population Normal (%) [8]: 94% | Population Pyknosed Nuclei (%) [8]: 47% | Population Tubulin-Different-Phenotype (%) [8]: 12% | Population Apoptotic (%) [9]: 42% | Population Fragmented Nuclei (%) [9]: 15% | Population Healthy Nuclei (%) [9]: 61% | Population Hoechst High Intensity Objects (%) [9]: 13% | Population Membrane Permeable-Phenotype (%) [9]: 3% | Population Mitochondria Different-Phenotype (%) [9]: 20% | Population Mitotic Cells (%) [9]: 57% | Population Normal (%) [9]: 86% | Population Pyknosed Nuclei (%) [9]: 23% | Population Tubulin-Different-Phenotype (%) [9]: 25% | Population Apoptotic (%) [10]: 3% | Population Fragmented Nuclei (%) [10]: 5% | Population Healthy Nuclei (%) [10]: 81% | Population Hoechst High Intensity Objects (%) [10]: 3% | Population Membrane Permeable-Phenotype (%) [10]: 8% | Population Mitochondria Different-Phenotype (%) [10]: 3% | Population Mitotic Cells (%) [10]: 96% | Population Normal (%) [10]: 96% | Population Pyknosed Nuclei (%) [10]: 13% | Population Tubulin-Different-Phenotype (%) [10]: 13% | Population Apoptotic (%) [11]: 29% | Population Fragmented Nuclei (%) [11]: 16% | Population Healthy Nuclei (%) [11]: 56% | Population Hoechst High Intensity Objects (%) [11]: 11% | Population Membrane Permeable-Phenotype (%) [11]: 1% | Population Mitochondria Different-Phenotype (%) [11]: 30% | Population Mitotic Cells (%) [11]: 70% | Population Normal (%) [11]: 88% | Population Tubulin-Different-Phenotype (%) [11]: 25% | Population Apoptotic (%) [12]: 11% | Population Fragmented Nuclei (%) [12]: 3% | Population Healthy Nuclei (%) [12]: 69% | Population Hoechst High Intensity Objects (%) [12]: 4% | Population Membrane Permeable-Phenotype (%) [12]: 3% | Population Mitochondria Different-Phenotype (%) [12]: 4% | Population Mitotic Cells (%) [12]: 88% | Population Normal (%) [12]: 95% | Population Pyknosed Nuclei (%) [12]: 26% | Population Tubulin-Different-Phenotype (%) [12]: 10%

Reference: ChEMBL document CHEMBL4689842, “EUbOPEN Chemogenomics Library wave 1” (2021)
